NPY-Y1 antag = blocks the human neuropeptide Y Y1 receptor; P25929; HEK293-CNG Y1 cells, membrane potential fluorescence; NPY at EC95, then isoproterenol; inhibition, % at 3.6 µM; 200,000 compounds, 1% hits;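 active = inhibition above the campaign mean inhibition of all tested compounds plus 3 SD, cut at about 20% in these data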
Target sequence (P25929 whole entry, looked up): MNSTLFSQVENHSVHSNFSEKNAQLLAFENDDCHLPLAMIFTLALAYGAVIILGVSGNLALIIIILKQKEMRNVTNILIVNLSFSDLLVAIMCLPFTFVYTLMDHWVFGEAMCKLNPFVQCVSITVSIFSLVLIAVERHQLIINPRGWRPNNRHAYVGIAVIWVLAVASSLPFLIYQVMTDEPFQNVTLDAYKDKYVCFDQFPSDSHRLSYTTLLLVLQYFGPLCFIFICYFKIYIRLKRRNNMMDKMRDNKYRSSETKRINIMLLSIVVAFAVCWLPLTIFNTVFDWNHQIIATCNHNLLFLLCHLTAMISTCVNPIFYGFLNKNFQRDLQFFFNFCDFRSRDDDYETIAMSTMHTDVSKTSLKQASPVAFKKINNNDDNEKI
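Material: Y1- and CNG-channel-expressing HEK293 cells / Probe or stimulus: NPY 25 nM then isoproterenol 1 µM plus Ro 20-1724 25 µM / Doses: 3.6 µM single dose, DMSO 0.4% / Schedule: compound incubation 1 h at room temperature, readout 45 min post-stimulation / Signal: membrane potential fluorescence / Benchmarks: isoproterenol-only wells as full block versus NPY-plus-isoproterenol wells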
EP2 modulator = EP2 receptor (human) modulation; 260,000 compounds, 0.83% hits; EP2-expressing cells, cAMP HTRF FRET, PGE2 co-stimulation; P43116; induction, % at 25 µM; AID 940;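 active = compounds whose cAMP rise, as percent of the full-agonist control response, exceeds 60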;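 note: rat C6 glioma line stably carrying human EP2 under a CMV promoter; the protocol text gives 20 µM as final concentration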
NPY1 pot ag = potentiates or activates human NPY-Y1 receptor; P25929; AID 1304; NPY-Y1 expressing cells, potentiator/agonist activation; 220,000 compounds, 0.37% hits; activation, % at 3.6 µM; in the data active = activation above about 33%, passing the limit was not always enough;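 note: cells stimulated with NPY at EC10 then isoproterenol at EC100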
EP2 antag = blocks the human prostaglandin E2 receptor EP2; AID 1422; C6 glioma cells expressing human EP2, cAMP TR-FRET; cells stimulated with saturating PGE2; 260,000 compounds, 0.52% hits; P43116; inhibition, % at 25 µM;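 active = percent inhibition above 40 after rounding to a whole number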;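 note: rat C6 glioma host cells with rolipram phosphodiesterase inhibitor present; the protocol text gives 20 µM as final concentration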
NPY-Y2 antag = blocks the human neuropeptide Y Y2 receptor; inhibition, % at 2.7 µM; NPY-Y2 expressing cells, antagonist mode; 140,000 compounds, 0.99% hits; P49146; in the data active = inhibition above about 17%
NPY-Y2 PAM-ag = human NPY-Y2 potentiation or agonism, primary screen. cells expressing NPY-Y2, potentiator/agonist read-out. activation, % at 3.6 µM. 220,000 compounds, 0.45% hits; in the data active = activation above about 27%;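 note: cells stimulated with NPY near EC25 plus isoproterenol at EC100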
A number is an active result; 0 = inactive; - = no result shown; ! = a repeat was not active. Compounds with a hit are over-represented: about 2.8% of the library has one in this group of screens.

SMILES	NPY-Y1 antag	EP2 modulator	NPY1 pot ag	EP2 antag	NPY-Y2 antag	NPY-Y2 PAM-ag
COc1cc(C=O)ccc1OCc1cccc(Br)c1	0	0	0	0	0	0
O=C1c2ccccc2-c2c(NCCc3ccccc3)c(=O)[nH]c3cccc1c23	-	65.8	-	0	-	-
CN(C)c1ccc2c(c1)OC(N)=C(C#N)C2c1ccc(Cl)cc1 (configuration not stated)	-	0	-	0	-	-
COC(=O)Cn1c2ccc(Cl)cc2c2nc(C)sc21	-	0	0	0	-	0
COc1ccc(N(CC(O)CN2CCCC2)S(=O)(=O)c2ccccc2)cc1 (configuration not stated)	-	0	-	0	-	-
CCn1c(C)cc2cc(NC(=O)c3cc4ncc(C(C)=O)c(C)n4n3)ccc21	-	0	-	0	-	-
CCCC(c1nnnn1C(C)(C)C)N(Cc1cc2cc(C)ccc2[nH]c1=O)C1CCCCC1 (configuration not stated)	-	65.9	-	0	-	-
O=C(NC1CCCCC1)C(c1ccc2ncccc2c1)N(Cc1ccccc1)C(=O)c1cccs1 (configuration not stated)	24.0	0	0	0	24.7	0
CN(C)CCNC(=O)COc1ccc(Cl)cc1Cl	0	0	0	0	0	0
Cc1cc(C)n(C(=O)CCCCCCCCC(=O)n2nc(C)cc2C)n1	0	60.8	0	0	0	0
O=C(Nc1ccc2nc(-c3ccccc3)oc2c1)c1ccco1	0	0	0	42.3!	0	0
CCOc1ccccc1NC(=O)C1OC2OC3(CCCCC3)OC2C2OC3(CCCCC3)OC12 (configuration not stated)	-	0	-	50	-	-
c1ccc2c(c1)oc1c(NCc3ccc4c(c3)OCO4)ncnc12	0	0	0	0	18	0
Nc1nc(Cl)nc2c1ncn2[C@H]1C[C@H](O)[C@@H](CO)O1	0	0	0	0	0	0
CC(C)CCCC(C)C1CCC2C3C[C@@H](O)[C@@]4(O)C[C@@H](O)CC[C@]4(C)C3CC[C@]12C (some centres not stated)	-	0	-	0	-	-
CCC(C)NC(=O)C1CCN(Cc2ccc(Cl)cc2)CC1 (configuration not stated)	-	0	-	0	-	-
O=C1c2ccccc2C(=O)c2c1ccc(N1C(=O)c3ccccc3C1=O)c2-c1c(N2C(=O)c3ccccc3C2=O)ccc2c1C(=O)c1ccccc1C2=O	-	0	-	45.5	-	-
CC(C)Sc1nc2c(c(=O)n(C)c(=O)n2C)n1Cc1ccccc1Cl	-	62	-	0	-	-
CCn1cc(S(=O)(=O)NCC(c2ccc(F)cc2)N2CCN(C)CC2)cn1 (configuration not stated)	-	0	-	0	-	-
CCCC(c1nnnn1C1CCCCC1)N(Cc1ccco1)Cc1cc2c(C)cc(C)cc2[nH]c1=O (configuration not stated)	-	69.0	-	0	-	-
CC(=O)Oc1ccc(N2C(=O)C3C(C2=O)C2(C)C=CC3(C)O2)cc1 (configuration not stated)	-	-	-	135.8	-	-
O=C(c1ccc(Cl)nc1)c1cccs1	-	0	0	0	-	0
COC(=O)CNC(c1ccccc1)c1cc(C)ccc1NC(=O)c1cccc(Cl)c1 (configuration not stated)	28	0	0	0	17	0
COc1ccc(NC(=O)c2c(N)no[n+]2[O-])cc1	0	0	0	0	-	0
O=C(c1cccc(Cl)c1)N1CCN(C2CCCCC2)CC1	-	0	-	0	-	-
SMILES	NPY-Y1 antag	EP2 modulator	NPY1 pot ag	EP2 antag	NPY-Y2 antag	NPY-Y2 PAM-ag
Cn1c(SC(C(=O)Nc2ccc(F)cc2)c2ccccc2)nc2ccccc21 (configuration not stated)	0	0	0	0	0	0
Cc1ccc(Nc2nc(-c3ccc(O)c(O)c3)cs2)nc1	0	0	44	0	-	51
CC[C@H](CCC(C)[C@H]1CCC2C3CCC4C[C@@H](O)CC[C@]4(C)C3CC[C@@]21C)C(C)C (some centres not stated)	-	0	-	0	-	-
CCCOc1cccc(C(=O)Nc2sc3c(c2C#N)CCCC3)c1	-	0	-	0	-	-
Cc1ccc(CN2CCc3c(nc(N4CCC(C)CC4)[nH]c3=O)C2)cc1C	-	0	-	0	-	-
Nc1c(C(=O)Nc2ccccc2Cl)sc2nc3cc4c(cc3cc12)OCCO4	-	0	-	0	-	-
COCCNC(=O)CSc1cc(-c2ccccc2)c2ccc(OC)cc2n1	0	63	0	0	-	0
C/C(=N\NC(=O)CSc1nc2nc(C)cc(C)n2n1)c1ccccc1	0	0	0	128	0	0
COc1ccc(N=c2oc3c(OC)cccc3cc2C(=O)NC2CCCC2)cc1	-	79	-	0	-	-
Nc1nc(SCc2ccccc2)[nH]c(=O)c1-c1ccccc1	0	0	0	0	0	0
CC(=O)N1c2ccc(NC(=O)c3cc4cccc(C)c4nc3C)cc2CC1C (configuration not stated)	-	0	-	0	-	-
C=CCN=c1scc(-c2ccc3c(c2)NC(=O)CO3)n1/N=C(\C)c1ccccn1	0	0	0	0	-	34
Cc1c(NC(=O)Nc2c(Cl)cccc2Cl)c(=O)n(-c2ccccc2)n1C	-	0	0	48!	-	0
O=C(Nc1ccc(-n2ccc(C(F)(F)F)n2)cc1)Nc1cccc(Cl)c1	-	0	51.6	0	-	39.6
CC(NC(=O)/C(C#N)=C/c1ccc(Cl)c([N+](=O)[O-])c1)c1ccccc1 (configuration not stated)	0	0	0	68.7	0	0
COc1ccc(-c2[nH]nc3c2C(c2ccoc2)C(C#N)=C(N)O3)cc1 (configuration not stated)	0	0	0	0	0	0
CCCn1c(=O)c(C(=O)Nc2ccccc2)c(O)c2ccccc21	0	0	0	0	0	0
O=C(Cn1nnc(-c2cccs2)n1)N1c2ccccc2CCc2ccccc21	-	0	-	0	-	-
Cc1ccc(C(C(=O)NC2CCCC2)N(Cc2cccs2)C(=O)Cc2cccs2)o1 (configuration not stated)	-	0	-	0	-	-
Oc1c(Br)cc(Br)cc1CN(Cc1cc(Br)cc(Br)c1O)C1CCCCC1	-	0	-	40.1	-	-
COc1ccc(OC)c(CCNC(=O)Cn2sc3nc(C)cc(C)c3c2=O)c1	0	0	0	112	0	0
S=c1nc(-c2cccc(Cl)c2)[nH][nH]1	0	0	0	0	-	0
N#CC1=C(N)Oc2n[nH]c(-c3cccs3)c2C1c1ccsc1 (configuration not stated)	28	0	0	0	0	0
N#Cc1c(NC(=O)CSc2ccccn2)oc(-c2ccccc2)c1-c1ccccc1	37.9	0	0	0	21.3	0
COc1cc(CCc2ccc3c(c2)OCO3)oc(=O)c1	-	63	-	0	-	-
SMILES	NPY-Y1 antag	EP2 modulator	NPY1 pot ag	EP2 antag	NPY-Y2 antag	NPY-Y2 PAM-ag
CCOc1cc(/C=C2/NC(=O)N(CC(=O)OC)C2=O)ccc1O	0	0	0	0	-	0
CC1(C)Cc2c(c(N3CCCC3)nc3sc4c(N5CCOCC5)ncnc4c23)CO1	-	73	-	0	-	-
O=C(Nc1cccc(Br)c1)c1ccc2nc(N3C(=O)CCC3=O)sc2c1	0	0	0	0	0	0
C/C(N)=C(/C#N)C(=O)CSc1ncnc2ccccc12	0	0	94	0	0	98
O=C(Nc1ccccc1N1CCCC1)c1cccc(Cl)c1Cl	0	0	0	0	-	0
COCCN(CCOC)c1nc(-c2ccc(C)cc2)nc2ccccc12	-	0	-	0	-	-
O=c1ccsn1Cc1ccccc1	0	0	0	65	0	0
COc1ccc(-c2nnc(CSc3nc4ccccc4c(=O)n3CC(C)C)o2)cc1OC	25.6	0	0	0	27.8	0
CC(C)(Oc1ccc(-c2ccco2)cc1)C(=O)O	0	0	0	0	0	0
COc1ccccc1C(=O)Nc1ccc(Cc2ccncc2)cc1	0	0	0	0	0	0
